Measured values: PubChem BioAssay
Activity calls are given as the source filed them.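 Rule for the calls, unless noted: active = a full or partial loss of lipid-probe fluorescence in the fish gall bladder, intestine or both, judged by eye; inactive = no fluorescence loss, or compound toxic to the fish.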

Legend:
[1] = inhibitors of TNFa-induced NFkB p65 translocation, primary screen, imaging, HUVEC, MLSMR starter and 10KST1 sets (AID 438;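 active = inhibition above 20% together with a positive visual image hit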;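 note: compound added about 3h40 before a 20 min TNFalpha stimulation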;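 for inhibition: signal is the nuclear over cytoplasmic p65 intensity ratio per well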); details: HUVEC TNFa-induced p65 nuclear translocation; cell count: measured here: nuclei count (cytotoxicity indicator), at 2.08 µM; inhibition: at 2 µM, stronger effect = higher value, 0% TNFa-plus-vehicle, 100% no-TNFa wells
[2] = inhibitors of E-selectin induction by TNFa, primary screen, imaging, HUVEC, immunofluorescence, MLSMR starter and 10KST1 sets (AID 487;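 active = visually confirmed hit in the image check and inhibition above 20%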;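 for inhibition: signal is fraction of cell area covered by stained E-selectin grains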;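 for nuclei count: 100% = median nuclei count of all wells on the same plate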); details: HUVEC TNFalpha-induced E-selectin immunofluorescence imaging, at 2 µM; inhibition: stronger effect = higher value; nuclei count: measured here: cell number, toxicity
[3] = DUSP6 inhibitors restoring Erk phosphorylation by chemical complementation, primary imaging in DUSP6-transfected HeLa (AID 609;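 active = compounds giving at least 50% inhibition in the cell-based MKP-3 phosphatase rescue imaging test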;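 for inhibition: phospho-Erk level distribution per well compared with pooled transfected vehicle control wells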); details: HeLa MKP-3 transfected, phospho-Erk imaging KS statistic, at 10 µM, cells stimulated with TPA for 15 min
[4] = biological target: Dual specificity protein phosphatase 6 (Homo sapiens) (UniProt Q16828); test: as above; details: HeLa MKP-3 transfected, phospho-Erk imaging KS statistic; at 10 µM; stronger effect = higher value; cells stimulated with TPA for 15 min
Dual specificity protein phosphatase 6 (Homo sapiens), sequence (Q16828 whole entry, looked up): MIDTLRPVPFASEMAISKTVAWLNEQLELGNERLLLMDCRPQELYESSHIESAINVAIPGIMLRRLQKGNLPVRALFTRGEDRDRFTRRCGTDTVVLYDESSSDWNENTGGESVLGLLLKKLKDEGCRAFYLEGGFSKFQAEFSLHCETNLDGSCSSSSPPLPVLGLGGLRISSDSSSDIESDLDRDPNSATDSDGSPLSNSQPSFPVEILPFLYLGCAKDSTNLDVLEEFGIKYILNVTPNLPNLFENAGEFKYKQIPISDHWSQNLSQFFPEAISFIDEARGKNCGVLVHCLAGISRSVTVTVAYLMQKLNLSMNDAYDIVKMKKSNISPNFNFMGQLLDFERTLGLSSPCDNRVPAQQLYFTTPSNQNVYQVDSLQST

[5] = biological target: Voltage-gated potassium channel subunit beta-2 (Rattus norvegicus) (UniProt P62483); test: KvBeta enzyme negative modulators, primary screen, biochemical, NADPH fluorescence (AID 622;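 active = fluorescence slope higher than the sample average by over 3 SD, cut at about -0.22 in these data, passing the limit was not always enough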;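 note: slope of raw intensity against log time taken from 70 to 1610 s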); details: recombinant KvBeta, 4-cyanobenzaldehyde reduction, at 10 µM, stronger effect = higher value
Voltage-gated potassium channel subunit beta-2 (Rattus norvegicus), sequence (P62483 whole entry, looked up): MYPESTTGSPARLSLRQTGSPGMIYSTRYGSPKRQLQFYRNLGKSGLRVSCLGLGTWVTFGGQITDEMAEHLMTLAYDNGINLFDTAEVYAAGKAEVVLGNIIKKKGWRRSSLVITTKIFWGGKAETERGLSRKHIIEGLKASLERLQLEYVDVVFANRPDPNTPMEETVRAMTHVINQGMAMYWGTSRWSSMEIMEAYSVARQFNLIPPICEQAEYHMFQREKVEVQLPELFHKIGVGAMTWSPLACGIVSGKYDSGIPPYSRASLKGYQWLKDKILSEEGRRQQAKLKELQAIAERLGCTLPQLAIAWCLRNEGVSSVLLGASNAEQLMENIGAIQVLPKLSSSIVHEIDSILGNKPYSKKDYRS

[6] = biological target: Voltage-gated potassium channel subunit beta-2 (Rattus norvegicus) (UniProt P62483); test: KvBeta positive modulators, primary screen, biochemical, NADPH fluorescence (AID 623;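 active = NADPH fluorescence slope more negative than the mean of all samples by about 3 SD, 99.7% confidence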;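 note: fluorescence intensity change per second fitted from 20 to 320 s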); details: Recombinant KvBeta, NADPH fluorescence decrease slope, 10 min; at 10 µM; stronger effect = lower value
[7] = biological target: Muscarinic acetylcholine receptor M4 (Homo sapiens) (UniProt P08173); test: compounds altering M4/GIRK thallium flux, either direction, primary screen, M4 allosteric agonist project, cell-based, HEK293 M4/GIRK, BTC-AM (AID 625;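 active = fluorescence slope after compound addition differing from the mean of all tested samples at 99.7% confidence, mostly higher but some lower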;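 note: thallium influx through GIRK channels coupled to M4 in HEK293 cells with BTC-AM dye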); details: at 10 µM, actives lie on both sides
Muscarinic acetylcholine receptor M4 (Homo sapiens), sequence (P08173 whole entry, looked up): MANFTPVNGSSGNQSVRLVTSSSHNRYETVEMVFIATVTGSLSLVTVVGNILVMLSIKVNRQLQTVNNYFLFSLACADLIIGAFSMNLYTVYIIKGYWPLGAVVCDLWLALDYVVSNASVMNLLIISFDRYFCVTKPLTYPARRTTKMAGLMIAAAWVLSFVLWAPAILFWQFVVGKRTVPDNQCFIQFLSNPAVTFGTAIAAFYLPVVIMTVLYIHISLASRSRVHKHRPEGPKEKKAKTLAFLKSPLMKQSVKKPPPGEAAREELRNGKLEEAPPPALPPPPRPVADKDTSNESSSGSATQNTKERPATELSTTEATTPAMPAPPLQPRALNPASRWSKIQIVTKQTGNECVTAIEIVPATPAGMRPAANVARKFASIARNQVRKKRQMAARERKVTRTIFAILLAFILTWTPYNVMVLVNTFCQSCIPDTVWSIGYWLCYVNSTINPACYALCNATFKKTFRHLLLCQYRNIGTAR
Outline: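 System: HEK293 cells with M4 receptor and GIRK channels | Incubation: Cells overnight at 37 °C, BTC-AM loading 1 h, reads 2 min total | Technique: Kinetic BTC-AM fluorescence sampled at 1 Hz, 10 s pre-addition baseline | Measure: Post-addition slope, 15–24 s, of baseline-normalized fluorescence | Control set: Carbachol positive, DMSO negative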

[8] = inhibitors of larval lipid processing in zebrafish, primary screen, whole organism, PED6 fluorescence, gall bladder and intestine (AID 686); details: Zebrafish larvae PED6 lipid processing, fluorescence scoring; screened at 20 µM (by protocol);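 note: larvae 5 to 7 days old with five fish per well; signal comes from phospholipase A2 cleavage of quenched PED6 carried via bile; overnight exposure to compound and PED6 before scoring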
Outline: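 Test system – live zebrafish larvae aged 5-7 days, whole organism · Buffer or medium – E3 fish medium · Reagent – quenched phospholipase substrate PED6, 100 nM final, ingested by larvae · Doses – 20 µM single dose · Incubation – overnight compound and PED6 incubation · Technique – visual fluorescence microscopy scoring of gall bladder, gut · Read-out basis – visual per-well fluorescence inhibition score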

[9] = inhibitors of Chlamydomonas gravitaxis, primary screen, whole organism, Chlamydomonas reinhardtii, WT vs cilia-less mutant, absorbance, 96-well (AID 463189;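 active = inhibition at or above 50% relative to wild type and mutant plate controls; inactive = inhibition below 50%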;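 note: 0% = wild type cc124 cells in DMSO and 100% = ciliumless bld1 mutant cells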); details: OD600 absorbance, 2 days, at 10 µM, stronger effect = higher value
[10] = measured here: cell density z-score
[11] = measured here: nuclear c-Myc green intensity z-score
[12] = measured here: nuclear pErk red intensity z-score, stronger effect = higher value

In the case of `CCN(CC)CCN1C(=O)C(=O)/C(=C(/O)c2ccc(OC)cc2)C1c1ccco1` (stereo not drawn), the cell count [1] is reported as 710, the inhibition [1] is reported as -1.4% (inactive) and the inhibition [2] is reported as 4.1% (inactive). The nuclei count [2] was 163%, the z-score [3, 10] was 0.167 and the z-score [3, 11] was 0.629. For the same molecule, the z-score [3, 12] was 0.173, the inhibition [4] was -7.67% (inactive) and the fluorescence slope [5] was -0.496 (inactive). The NADPH fluorescence slope [6] was -6.6e-05 (inactive), the fluorescence slope [7] was 0.00632 (inactive) and the outcome [8] was “inactive”. For the same molecule, the inhibition [9] was 5.19% (inactive).

In the case of `CCCCCOc1ccc(C(=O)NCC(=O)NCC(=O)OCC)cc1`, the cell count [1] is reported as 715, the inhibition [1] is reported as 9.7% (inactive) and the inhibition [2] is reported as -113% (inactive). For the same molecule, the nuclei count [2] was 150%, the z-score [3, 10] was -0.426 and the z-score [3, 11] was -0.0633. For the same molecule, the z-score [3, 12] was -0.949, the inhibition [4] was 1.63% (inactive) and the fluorescence slope [5] was -0.417 (inactive). The NADPH fluorescence slope [6] was -6e-05 (inactive), the fluorescence slope [7] was 0.00389 (inactive) and the outcome [8] was “inactive”. For the same molecule, the inhibition [9] was -5.95% (inactive).

With `CC1(C)Cc2c(C#N)c(SCCOc3ccccc3)nc(N3CCOCC3)c2CO1` the cell count [1] was 387, the inhibition [1] was -7.4% (inactive) and the inhibition [2] was -56.3% (inactive). It also gave a nuclei count [2] of 82.1%, a z-score [3, 10] of -1.25 and a z-score [3, 11] of 1.29. The z-score [3, 12] was 1.84, the inhibition [4] was 5.42% (inactive) and the fluorescence slope [5] was -0.415 (inactive). For the same molecule, the NADPH fluorescence slope [6] was -3.7e-05 (inactive), the fluorescence slope [7] was 0.00791 (inactive) and the outcome [8] was “inactive”. For the same molecule, the inhibition [9] was 25.7% (inactive).

With `CCOC(=O)c1[nH]c2ccc(OC)cc2c1NC(=O)CCN1CCc2ccccc2C1` the cell count [1] was 515, the inhibition [1] was -5.3% (inactive) and the inhibition [2] was -124% (inactive). It also gave a nuclei count [2] of 136%, a z-score [3, 10] of -0.0545 and a z-score [3, 11] of -2.02. The z-score [3, 12] was 1.46, the inhibition [4] was 3.42% (inactive) and the fluorescence slope [5] was -0.323 (inactive). For the same molecule, the NADPH fluorescence slope [6] was -3.8e-05 (inactive), the fluorescence slope [7] was 0.00491 (inactive) and the outcome [8] was “inactive”. The inhibition [9] was -5.17% (inactive).

In the case of `C=CCn1c(-c2ccc(OC)c(OC)c2)n[nH]c1=S`, the cell count [1] is reported as 515, the inhibition [1] is reported as -3.9% (inactive) and the inhibition [2] is reported as 9.4% (inactive). It also gave a nuclei count [2] of 150%, a z-score [3, 10] of 0.455 and a z-score [3, 11] of -1.23. For the same molecule, the z-score [3, 12] was -0.521, the inhibition [4] was 5.95% (inactive) and the fluorescence slope [5] was -0.338 (inactive). The NADPH fluorescence slope [6] was -3.6e-05 (inactive), the fluorescence slope [7] was 0.00705 (inactive) and the outcome [8] was “inactive”. For the same molecule, the inhibition [9] was 30.5% (inactive).

For `COC(=O)c1ccccc1OCc1cccc(C)n1`, the cell count [1] was 642, the inhibition [1] was -3.5% (inactive) and the inhibition [2] was -85% (inactive). For the same molecule, the nuclei count [2] was 138%, the z-score [3, 10] was 0.411 and the z-score [3, 11] was 0.832. The z-score [3, 12] was -0.721, the inhibition [4] was 1.9e-07% (inactive) and the fluorescence slope [5] was -0.495 (inactive). For the same molecule, the NADPH fluorescence slope [6] was -3.1e-05 (inactive), the fluorescence slope [7] was 0.00518 (inactive) and the outcome [8] was “inactive”. The inhibition [9] was -11.3% (inactive).

In the case of `CCCCCCOc1ccc(N2C(=O)CC(N3CCN(C(=O)c4ccco4)CC3)C2=O)cc1` (stereo not drawn), the cell count [1] is reported as 632, the inhibition [1] is reported as 8.2% (inactive) and the inhibition [2] is reported as -105% (inactive). It also gave a nuclei count [2] of 150%, a z-score [3, 10] of 0.106 and a z-score [3, 11] of -0.155. For the same molecule, the z-score [3, 12] was -0.8, the inhibition [4] was 10.1% (inactive) and the fluorescence slope [5] was -0.487 (inactive). The NADPH fluorescence slope [6] was -3.5e-05 (inactive), the fluorescence slope [7] was 0.00531 (inactive) and the outcome [8] was “inactive”. The inhibition [9] was 5.01% (inactive).

For `Cc1cc(C)n(CC2CC(=O)N(c3ccc(C)c(Cl)c3)C2=O)n1` (stereo not drawn), the cell count [1] was 597, the inhibition [1] was -3.7% (inactive) and the inhibition [2] was 19% (inactive). For the same molecule, the nuclei count [2] was 93.4%, the z-score [3, 10] was 1.31 and the z-score [3, 11] was -0.417. For the same molecule, the z-score [3, 12] was 0.186, the inhibition [4] was 12.8% (inactive) and the fluorescence slope [5] was -0.517 (inactive). The NADPH fluorescence slope [6] was -2.4e-05 (inactive), the fluorescence slope [7] was 0.00527 (inactive) and the outcome [8] was “inactive”. The inhibition [9] was -14.7% (inactive).

For `CCn1c(SCC(=O)NCc2ccco2)nnc1-c1ccc(N)cc1`, the cell count [1] was 669, the inhibition [1] was -1% (inactive) and the inhibition [2] was 19.4% (inactive). It also gave a nuclei count [2] of 189%, a z-score [3, 10] of -0.439 and a z-score [3, 11] of 0.193. For the same molecule, the z-score [3, 12] was -0.177, the inhibition [4] was -3.95% (inactive) and the fluorescence slope [5] was -0.491 (inactive). The NADPH fluorescence slope [6] was -4.4e-05 (inactive), the fluorescence slope [7] was 0.00557 (inactive) and the outcome [8] was “inactive”. For the same molecule, the inhibition [9] was 6.36% (inactive).

In the case of `C=CCNc1nc(C)nc(OC)n1`, the cell count [1] is reported as 634, the inhibition [1] is reported as -0.1% (inactive) and the inhibition [2] is reported as 69.9% (active). It also gave a nuclei count [2] of 85.8%, a z-score [3, 10] of -3.44 and a z-score [3, 11] of 2.82. For the same molecule, the z-score [3, 12] was 1.07, the inhibition [4] was 14.7% (inactive) and the fluorescence slope [5] was -0.481 (inactive). The NADPH fluorescence slope [6] was -4.7e-05 (inactive), the fluorescence slope [7] was 0.00536 (inactive) and the outcome [8] was “inactive”. The inhibition [9] was -10.1% (inactive).

In the case of `Cc1ccc(NC(=O)CSc2nnc(-c3ccco3)c(-c3ccco3)n2)cc1`, the cell count [1] is reported as 389, the inhibition [1] is reported as -7.7% (inactive) and the inhibition [2] is reported as -155% (inactive). It also gave a nuclei count [2] of 183%, a z-score [3, 10] of -0.429 and a z-score [3, 11] of -0.71. The z-score [3, 12] was 1.45, the inhibition [4] was -0.608% (inactive) and the fluorescence slope [5] was -0.453 (inactive). For the same molecule, the NADPH fluorescence slope [6] was -0.000112 (inactive), the fluorescence slope [7] was 0.00329 (inactive) and the outcome [8] was “inactive”. The inhibition [9] was 11.9% (inactive).
